Measurements taken from ChEMBL document CHEMBL4251757 (J Med Chem, 2018).
Each block holds one compound with its values, some of them ahead of it.

Legend:
[1] = target: T1, Oxoeicosanoid receptor 1 (Homo sapiens, UniProt Q8TDS5); assay: Antagonist activity at OXE receptor in human neutrophils assessed as inhibition of 5-oxo-ETE-induced calcium mobilization incubated for 2 mins followed by 5-oxo-ETE addition by fluorescence assay; type: functional
Summary of the method: (§1)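 Human neutrophils were isolated from healthy donors by dextran sedimentation and Ficoll-Paque centrifugation, then loaded with indo-1. Fluorescence was read at 37 °C in a stirred cuvette. Antagonist was added at various concentrations; 2 min later 5-oxo-ETE (10 nM) was added. Digitonin (final 0.1%) followed 1 min later to give maximal fluorescence.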

[2] = Cmax in cynomolgus monkey plasma at 30 mg/kg administered via oral gavage by RP-HPLC analysis; type: ADME, organism-based, Macaca fascicularis; parameters: dose 30 mg/kg, route oral
Summary of the method: (§2)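 Female cynomolgus monkeys (2.5–3.5 kg). Compound dissolved in EtOH at 75 mg/mL, diluted in 10 volumes of 20 mM NaHCO3 pH 8.0 (9.1% EtOH) and given by oral gavage; 4.4 mL/kg for 30 mg/kg, 2.2 mL/kg for lower doses. Blood drawn into heparin pre-dose and at 0.5, 1, 2, 4, 8, 12, 24 h, sometimes 3 and 7 days. Plasma diluted with 2 volumes MeOH plus internal standard, then RP-HPLC.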

[3] = Tmax in cynomolgus monkey plasma at 30 mg/kg administered via oral gavage by RP-HPLC analysis; type: ADME, organism-based, Macaca fascicularis; summary of the method: as §2
[4] = Plasma concentration in cynomolgus monkey at 30 mg/kg administered as oral gavage measured after 1 hr by RP-HPLC analysis; type: ADME, organism-based, Macaca fascicularis; summary of the method: as §2
[5] = AUC (0 to 24 hrs) in cynomolgus monkey plasma at 30 mg/kg administered via oral gavage by RP-HPLC analysis; type: ADME, organism-based, Macaca fascicularis; parameters: dose 30 mg/kg, time < 24 hr, route oral; summary of the method: as §2
[6] = Half life in cynomolgus monkey plasma at 30 mg/kg administered via oral gavage by RP-HPLC analysis; type: ADME, organism-based, Macaca fascicularis; summary of the method: as §2
[7] = Plasma concentration in cynomolgus monkey at 30 mg/kg administered as oral gavage measured after 8 hrs by RP-HPLC analysis; type: ADME, organism-based, Macaca fascicularis; summary of the method: as §2
[8] = target: T1, Oxoeicosanoid receptor 1; assay: Antagonist activity at OXE receptor in human neutrophils assessed as inhibition of 5-oxo-ETE-induced calcium mobilization incubated for 2 mins followed by 5-oxo-ETE addition measured after 1 min by fluorescence assay; type: functional; summary of the method: as §1
[9] = Plasma concentration in cynomolgus monkey at 30 mg/kg administered via oral gavage after 7 days by RP-HPLC analysis; type: ADME, organism-based, Macaca fascicularis; summary of the method: as §2
[10] = Drug level in cynomolgus monkey plasma treated with 30 mg/kg 5-(5-Chloro-1-methyl-2-(6-phenylhexyl)-1H-indol-3-yl)-3-methyl-5-oxopentanoic Acid administered via oral gavage assessed as compound formation after 12 hrs by RP-HPLC analysis; type: ADME, organism-based, Macaca fascicularis; conditions: in vivo
Summary of the method: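 Monkeys received 30 mg/kg by oral gavage in EtOH/20 mM NaHCO3 pH 8.0 vehicle. A plasma extract taken 12 h later was run by RP-HPLC on a C18 column (4 µm, 3.9 x 150 mm) with a 15-min gradient of 70–100% MeOH in H2O, both containing 0.02% HOAc. The tetramethylene analog served as internal standard.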

[11] = Plasma concentration in cynomolgus monkey at 30 mg/kg administered via oral gavage after 3 days by RP-HPLC analysis; type: ADME, organism-based, Macaca fascicularis; summary of the method: as §2

T1 sequence (Q8TDS5 whole entry): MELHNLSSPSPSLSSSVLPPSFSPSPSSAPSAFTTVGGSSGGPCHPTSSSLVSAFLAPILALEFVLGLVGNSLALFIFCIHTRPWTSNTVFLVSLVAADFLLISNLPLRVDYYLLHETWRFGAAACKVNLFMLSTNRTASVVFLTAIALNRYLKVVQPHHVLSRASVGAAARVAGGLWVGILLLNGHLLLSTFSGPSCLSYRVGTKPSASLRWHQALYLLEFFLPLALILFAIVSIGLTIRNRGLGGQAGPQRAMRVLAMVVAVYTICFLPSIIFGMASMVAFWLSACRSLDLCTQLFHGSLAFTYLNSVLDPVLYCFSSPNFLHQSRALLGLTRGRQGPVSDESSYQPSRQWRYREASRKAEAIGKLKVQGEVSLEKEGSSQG

- IC50 [8]: 0.12 µM
SMILES: C[C@@H](CC(=O)O)CC(=O)c1c([C@@H](O)CCCCCc2ccccc2)n(C)c2ccc(Cl)cc12

- IC50 [8]: 0.012 µM
SMILES: CC(CC(=O)O)CC(=O)n1c(CCCCCCc2ccccc2)cc2ccc(Cl)cc21 (stereo unspecified)

- concentration at 168 h [9]: 200 nM
- IC50 [8]: 0.00038 to 0.00069 µM
- Drug uptake [10]: Active
- concentration at 72 h [11]: 1500 nM
SMILES: C[C@H](CC(=O)O)CC(=O)c1c([C@@H](O)CCCCCc2ccccc2)n(C)c2ccc(Cl)cc12

- Drug uptake [10]: Active
SMILES: CC(CC(=O)O)CC(=O)c1c(C(O)CCCCCc2ccccc2)n(C)c2ccc(Cl)cc12 (stereo unspecified)

More lines, now with the values behind:

SMILES: CCCCC/C=C\C[C@H](O)/C=C/C=C\C=C\C(=O)CCCC(=O)O
- IC50 [1]: 0.5 µM

SMILES: CCCCCCc1c(C(=O)C[C@H](C)CC(=O)O)c2cc(Cl)ccc2n1C
- Cmax [2]: 36000 nM
- Tmax [3]: 1 h
- concentration at 1 h [4]: 36000 nM
- AUC(0-t) at 24 h [5]: 100 µM·h
- half-life [6]: 1.6 h
- concentration at 8 h [7]: 1600 nM

SMILES: CC(CC(=O)O)CC(=O)c1c(CCCCCC(F)(F)F)n(C)c2ccc(Cl)cc12 (stereo unspecified)
- IC50 [8]: 0.038 µM

SMILES: CC(CC(=O)O)CC(=O)n1c(CCCc2ccccc2)cc2ccc(Cl)cc21 (stereo unspecified)
- IC50 [8]: 0.21 µM
